This assay is described as follows: Aggregates forming ability by dynamic light scattering(DLS). The essentials:
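Compound from 10 mM DMSO stock diluted into filtered KPi (5, 50 or 500 mM); dynamic light scattering at 90° detector angle, 25 °C, argon-ion laser at 514.4 nm (helium-neon 632.8 nm for dyes absorbing at 514.4 nm). Mean particle diameter by cumulant analysis; scattering intensity recorded. Each value from four or more independent measurements.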
`CCCCc1ccc(-c2cc(C(=O)O)cc(-c3ccc(Cl)cc3)n2)cc1`: the DLS Concentration was 50 µM.
As for `Oc1ccc(/N=N/c2ccc(Br)cc2)cc1`, the DLS Concentration came out at 10 µM.
Then `O=C(O)COc1ccc(/N=N/c2ccc3cc(Br)ccc3c2O)cc1`, with 20 µM; and `O=S(=O)(O)c1cccc2cccc(Nc3ccccc3)c12`, with 1000 µM; and `C(=C1c2ccccc2-c2ccccc21)C1CCCNC1` (stereo not given), with 100 µM.
For the molecule `O=C(N/N=C/c1ccccc1O)C(=O)N/N=C/c1ccccc1O`, the DLS Concentration came out at 10 µM.
Then `O=C(O)c1cc(-c2ccc(Cl)cc2)nc(-c2ccc(Sc3ccc(Cl)cc3)cc2)c1`, with 50 µM; and `O=C(Nc1nnc(Sc2nc3cc(Cl)ccc3s2)s1)c1cccs1`, with 15 µM.
For `CC(C)(C)c1cc(/C=C2/C(=O)Nc3ncccc32)cc(C(C)(C)C)c1O` the value was 10 µM; for `CCCCCCC(Oc1ccc(S(=O)(=O)c2ccc(OCc3ccccc3)cc2)cc1)C(=O)O` (stereo not given), 500 µM.
For `CC(C)c1ccc(/C=C2/C(=O)Nc3ccccc32)cc1` the value was 10 µM; for `CC(C)CC(Oc1ccc(OC(=O)c2cc(-c3ccc(Cl)cc3)nc(-c3ccc(Cl)cc3)c2)cc1)C(=O)O` (stereo not given), 50 µM; for `O=C1Nc2ccccc2/C1=C/c1ccc(-c2cccs2)s1`, 20 µM.
For the molecule `CC(C)(C)c1ccc(-c2cc(C(=O)O)cc(-c3ccc(Cl)c(Cl)c3)n2)cc1`, the DLS Concentration stood at 50 µM.
For `Oc1ccc(/N=N/c2cccc(Br)c2)cc1` the value was 500 µM; for `O=C1Nc2ccccc2/C1=C\c1ccc2c(c1O)CCCC2`, 40 µM; for `COc1ccc2c(c1)CC[C@@H]1[C@@H]2CC[C@]2(C)[C@@H](NCCNc3ccc([N+](=O)[O-])cn3)CC[C@@H]12`, 40 µM.
Then `O=C1OC2(c3cc(I)c(O)c(I)c3Oc3c2cc(I)c(O)c3I)c2c(Cl)c(Cl)c(Cl)c(Cl)c21`, with 500 µM; and `O=C(O)c1cc(-c2ccc(Cl)cc2)nc(-c2ccc(-c3ccccc3)cc2)c1`, with 80 µM.
Regarding `Oc1ccc(-c2csc(Nc3ccc(F)cc3F)n2)cc1O`, the DLS Concentration was 300 µM.
Molecule `CN(C)c1ccc(/C=C2/C(=O)Nc3ccccc32)cc1` yielded a DLS Concentration of 30 µM.
In turn, `Nc1c(/N=N/c2ccc(-c3ccc(/N=N/c4cc(S(=O)(=O)O)c5ccccc5c4N)cc3)cc2)cc(S(=O)(=O)O)c2ccccc12` registered a DLS Concentration of 750 µM.
Then `O=C1C2C(C(=O)N1Nc1ccc([N+](=O)[O-])cc1[N+](=O)[O-])[C@@]1(Cl)C(Cl)=C(Cl)[C@]2(Cl)C1(Cl)Cl` (stereo not given in full), with 15 µM; and `OB(O)c1cc2ccccc2s1`, with 100 µM.
Then `Cc1ccc(-c2cc(C(=O)O)cc(-c3ccc4ccccc4c3)n2)cc1`, with 500 µM; and `COc1ccc2c(c1)CC[C@@H]1[C@@H]2CC[C@]2(C)[C@@H](NCCCc3ccccc3)CC[C@@H]12`, with 100 µM.
Molecule `COC1CC[C@@]2(C)[C@@H](CC[C@@H]3[C@@H]2[C@@H](O)C[C@]2(C)[C@@H](NCCN)CC[C@@H]32)C1` (stereo not given in full) gave a DLS Concentration of 100 µM.
Then `Oc1oc(/C=N/c2ccc(Oc3ccccc3)cc2)c2ccccc12`, with 100 µM; and `Cc1cc(Cl)cc2c1C(=O)/C(=C1/Sc3cc(Cl)cc(C)c3C1=O)S2`, with 20 µM; and `O=C1C(I)=CC(=C(c2cc(I)c(O)c(I)c2)c2ccccc2C(=O)O)C=C1I`, with 10 µM.
